# Test results as given in ChEMBL document CHEMBL3616442, “Unconventional Knoevenagel-type indoles: Synthesis and cell-based studies for the identification of pro-apoptotic agents” (Eur J Med Chem, 2015).
# Active and inactive are the calls of the source. The calls are words filed in the database; no cut-off is given here.
# Tests used:
# SN12C = assay: Growth inhibition of human SN12C cells after 48 hrs by sulforhodamine B assay; format: functional
# [1] = Growth inhibition of human EKVX cells after 48 hrs by sulforhodamine B assay; format: functional
# In short: (§1)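 NCI 60-cell-line screen. Compounds tested at five 10-fold dilutions from 10^-4 to 10^-8 M. Cells exposed for the last 48 h of a 72 h incubation, growth estimated by sulforhodamine B protein assay. GI50 is the concentration giving 50% growth inhibition. Values beyond the tested range are expressed as greater or lesser than the extreme concentration.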
# OVCAR-5 = assay: Growth inhibition of human OVCAR5 cells after 48 hrs by sulforhodamine B assay; format: functional; conditions: OVCAR-5, 48 h
# HT-29 = assay: Growth inhibition of human HT-29 cells after 48 hrs by sulforhodamine B assay; format: functional; conditions: HT-29, 48 h; in short: as §1
# NCI-H322M = assay: Growth inhibition of human NCI-H322M cells after 48 hrs by sulforhodamine B assay; format: functional; in short: as §1
# SK-MEL-2 = assay: Growth inhibition of human SK-MEL-2 cells after 48 hrs by sulforhodamine B assay; format: functional; conditions: SK-MEL-2, 48 h
# [2] = Growth inhibition of human Hs 578T cells after 48 hrs by sulforhodamine B assay; format: functional; in short: as §1
# OVCAR-3 = assay: Growth inhibition of human OVCAR3 cells after 48 hrs by sulforhodamine B assay; format: functional; conditions: OVCAR-3, 48 h; in short: as §1
# IGROV-1 = assay: Growth inhibition of human IGROV1 cells after 48 hrs by sulforhodamine B assay; format: functional; conditions: IGROV-1, 48 h; in short: as §1
# OVCAR-4 = assay: Growth inhibition of human OVCAR4 cells after 48 hrs by sulforhodamine B assay; format: functional; conditions: OVCAR-4, 48 h; in short: as §1
# SF-268 = assay: Growth inhibition of human SF268 cells after 48 hrs by sulforhodamine B assay; format: functional; conditions: SF-268, 48 h
# OVCAR-8 = assay: Growth inhibition of human OVCAR8 cells after 48 hrs by sulforhodamine B assay; format: functional; conditions: OVCAR-8, 48 h
# SR = assay: Growth inhibition of human SR cells after 48 hrs by sulforhodamine B assay; format: functional
# M14 = assay: Growth inhibition of human M14 cells after 48 hrs by sulforhodamine B assay; format: functional; conditions: M14, 48 h; in short: as §1
# DU-145 = assay: Growth inhibition of human DU145 cells after 48 hrs by sulforhodamine B assay; format: functional; conditions: DU-145, 48 h; in short: as §1
# A498 = assay: Growth inhibition of human A498 cells after 48 hrs by sulforhodamine B assay; format: functional; conditions: A498, 48 h; in short: as §1
# NCI-H23 = assay: Growth inhibition of human NCI-H23 cells after 48 hrs by sulforhodamine B assay; format: functional; conditions: NCI-H23, 48 h; in short: as §1
# TK-10 = assay: Growth inhibition of human TK10 cells after 48 hrs by sulforhodamine B assay; format: functional; conditions: TK-10, 48 h
# SW-620 = assay: Growth inhibition of human SW620 cells after 48 hrs by sulforhodamine B assay; format: functional; conditions: SW-620, 48 h
# SNB-75 = assay: Growth inhibition of human SNB75 cells after 48 hrs by sulforhodamine B assay; format: functional; conditions: SNB-75, 48 h
# [3] = Growth inhibition of human RPMI8226 cells after 48 hrs by sulforhodamine B assay; format: functional; conditions: RPMI-8226, 48 h
# PC-3 = assay: Growth inhibition of human PC3 cells after 48 hrs by sulforhodamine B assay; format: functional; conditions: PC-3, 48 h
# [4] = Growth inhibition of human HCC2998 cells after 48 hrs by sulforhodamine B assay; format: functional; conditions: HCC 2998, 48 h; in short: as §1
# MDA-MB-231 = assay: Growth inhibition of human MDA-MB-231 cells after 48 hrs by sulforhodamine B assay; format: functional; conditions: MDA-MB-231, 48 h; in short: as §1
# MDA-MB-435 = assay: Growth inhibition of human MDA-MB-435 cells after 48 hrs by sulforhodamine B assay; format: functional; conditions: MDA-MB-435, 48 h; in short: as §1
# A549 = assay: Growth inhibition of human A549 cells after 48 hrs by sulforhodamine B assay; format: functional; conditions: A549, 48 h; in short: as §1
# CAKI-1 = assay: Growth inhibition of human CAKI-1 cells after 48 hrs by sulforhodamine B assay; format: functional; conditions: CAKI-1, 48 h; in short: as §1
# HOP-62 = assay: Growth inhibition of human HOP62 cells after 48 hrs by sulforhodamine B assay; format: functional; conditions: HOP-62, 48 h; in short: as §1
# MT4 = assay: Antiproliferative activity against human MT4 cells after 96 hrs by MTT assay; format: functional, cell-based; conditions: MT4, 96 h
# In short: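 Exponentially growing MT-4 cells (CD4+ human T-cells carrying integrated HTLV-1 genome), seeded at 1×10^5 cells/mL in RPMI-1640 with 10% FCS and antibiotics. Serial dilutions of compound (DMSO stock 100 mM, diluted in medium), 37 °C, 5% CO₂, 96 h. Viability read by MTT. 50% inhibition versus untreated controls by linear regression. Mean ± SD of three independent determinations.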
# [5] = Growth inhibition of human MOLT4 cells after 48 hrs by sulforhodamine B assay; format: functional; conditions: MOLT-4, 48 h; in short: as §1
# [6] = Growth inhibition of human SF295 cells after 48 hrs by sulforhodamine B assay; format: functional; conditions: SF-295, 48 h
# 786-0 = assay: Growth inhibition of human 786-0 cells after 48 hrs by sulforhodamine B assay; format: functional; conditions: 786-0, 48 h; in short: as §1
# [7] = Growth inhibition of human NCI-ADR-RES cells after 48 hrs by sulforhodamine B assay; format: functional; in short: as §1
# UACC-257 = assay: Growth inhibition of human UACC257 cells after 48 hrs by sulforhodamine B assay; format: functional; conditions: UACC-257, 48 h
# [8] = Growth inhibition of human COLO205 cells after 48 hrs by sulforhodamine B assay; format: functional; conditions: COLO 205, 48 h; in short: as §1
# HCT-116 = assay: Growth inhibition of human HCT116 cells after 48 hrs by sulforhodamine B assay; format: functional; conditions: HCT-116, 48 h; in short: as §1
# U-251 = assay: Growth inhibition of human U251 cells after 48 hrs by sulforhodamine B assay; format: functional; conditions: U-251, 48 h
# HCT-15 = assay: Growth inhibition of human HCT15 cells after 48 hrs by sulforhodamine B assay; format: functional; conditions: HCT-15, 48 h; in short: as §1
# NCI-H226 = assay: Growth inhibition of human NCI-H226 cells after 48 hrs by sulforhodamine B assay; format: functional; conditions: NCI-H226, 48 h; in short: as §1
# SK-MEL-28 = assay: Growth inhibition of human SK-MEL-28 cells after 48 hrs by sulforhodamine B assay; format: functional; conditions: SK-MEL-28, 48 h
# T47D = assay: Growth inhibition of human T47D cells after 48 hrs by sulforhodamine B assay; format: functional
# [9] = Growth inhibition of human SF539 cells after 48 hrs by sulforhodamine B assay; format: functional; conditions: SF-539, 48 h
# UACC-62 = assay: Growth inhibition of human UACC62 cells after 48 hrs by sulforhodamine B assay; format: functional; conditions: UACC-62, 48 h
# SK-OV-3 = assay: Growth inhibition of human SKOV3 cells after 48 hrs by sulforhodamine B assay; format: functional; conditions: SK-OV-3, 48 h
# Malme-3M = assay: Growth inhibition of human MALME-3M cells after 48 hrs by sulforhodamine B assay; format: functional; in short: as §1
# [10] = Growth inhibition of human LOXIMVI cells after 48 hrs by sulforhodamine B assay; format: functional; conditions: LOX IMVI; in short: as §1
# NCI-H460 = assay: Growth inhibition of human NCI-H460 cells after 48 hrs by sulforhodamine B assay; format: functional; conditions: NCI-H460, 48 h; in short: as §1
# NCI-H522 = assay: Growth inhibition of human NCI-H522 cells after 48 hrs by sulforhodamine B assay; format: functional; conditions: NCI-H522, 48 h; in short: as §1
# [11] = Growth inhibition of human BT549 cells after 48 hrs by sulforhodamine B assay; format: functional; conditions: BT-549, 48 h; in short: as §1
# [12] = Growth inhibition of human RXF393 cells after 48 hrs by sulforhodamine B assay; format: functional; conditions: RXF 393, 48 h
# [13] = Growth inhibition of human HOP92 cells after 48 hrs by sulforhodamine B assay; format: functional; conditions: HOP-92, 48 h; in short: as §1
# ACHN = assay: Growth inhibition of human ACHN cells after 48 hrs by sulforhodamine B assay; format: functional; in short: as §1
# MCF7 = assay: Growth inhibition of human MCF7 cells after 48 hrs by sulforhodamine B assay; format: functional; conditions: MCF7, 48 h; in short: as §1
# SNB-19 = assay: Growth inhibition of human SNB19 cells after 48 hrs by sulforhodamine B assay; format: functional; conditions: SNB-19, 48 h
# KM12 = assay: Growth inhibition of human KM12 cells after 48 hrs by sulforhodamine B assay; format: functional; conditions: KM12, 48 h; in short: as §1
# UO-31 = assay: Growth inhibition of human UO31 cells after 48 hrs by sulforhodamine B assay; format: functional; conditions: UO-31, 48 h
# MDA-MB-468 = assay: Growth inhibition of human MDA-MB-468 cells after 48 hrs by sulforhodamine B assay; format: functional; conditions: MDA-MB-468, 48 h; in short: as §1
# Tubulin (Homo sapiens) = Tubulin (Homo sapiens) (UniProt P68371+Q9H4B7+P0DPH7+P68366+Q13509+Q71U36+P04350+Q3ZCM7+P07437+P68363+Q9BQE3+Q6PEY2+Q13885+Q9BVA1+Q9BUF5); assay: Induction of Tubulin depolymerization in human MCF7 cells by immunofluorescence analysis; format: cell-based
# In short: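 MCF-7 cells grown and treated on chamber slides, fixed in ice-cold 100% methanol, washed in PBS with 0.1% Triton X-100, blocked 30 min in 5% BSA, then mouse anti-tubulin for 1 h and Alexa 488 secondary for 1 h; DNA counterstained with 0.2 μg/mL propidium iodide for 2 min. Paclitaxel and PBOX-15 served as tubulin controls.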
smiles,measurement,setting,value
COC(=O)/C(=C\c1c(C)[nH]c2ccccc12)S(=O)(=O)c1ccccc1,GI50,SN12C,2.6 µM
same,GI50,[1],5 µM
same,GI50,OVCAR-5,17.4 µM
same,GI50,HT-29,5.2 µM
same,GI50,NCI-H322M,8.8 µM
same,GI50,SK-MEL-2,10.6 µM
same,GI50,[2],2.9 µM
same,GI50,OVCAR-3,2.7 µM
same,GI50,IGROV-1,1.5 µM
same,GI50,OVCAR-4,5.7 µM
same,GI50,SF-268,3.3 µM
same,GI50,OVCAR-8,3.9 µM
same,GI50,SR,1.1 µM
same,GI50,M14,4.4 µM
same,GI50,DU-145,2.9 µM
same,GI50,A498,5.5 µM
same,GI50,NCI-H23,4.8 µM
same,GI50,TK-10,8.1 µM
same,GI50,SW-620,5.2 µM
same,GI50,SNB-75,3.1 µM
same,GI50,[3],3.2 µM
same,GI50,PC-3,5.6 µM
same,GI50,[4],4.9 µM
same,GI50,MDA-MB-231,2.7 µM
same,GI50,MDA-MB-435,2.9 µM
same,GI50,A549,4.9 µM
same,GI50,CAKI-1,3.3 µM
same,GI50,HOP-62,7.7 µM
same,EC50,MT4,31 µM
same,GI50,[5],1.9 µM
same,GI50,[6],3.1 µM
same,GI50,786-0,8.2 µM
same,GI50,[7],4.2 µM
same,GI50,UACC-257,7 µM
same,GI50,[8],7.5 µM
same,GI50,HCT-116,3.8 µM
same,GI50,U-251,3.4 µM
same,GI50,HCT-15,3.1 µM
same,GI50,NCI-H226,4.3 µM
same,GI50,SK-MEL-28,5.8 µM
same,GI50,T47D,3.2 µM
same,GI50,[9],3.4 µM
same,GI50,UACC-62,2.8 µM
same,GI50,SK-OV-3,9.3 µM
same,GI50,Malme-3M,7.3 µM
same,GI50,[10],2 µM
same,GI50,NCI-H460,3 µM
same,GI50,NCI-H522,3.2 µM
same,GI50,[11],5.4 µM
same,GI50,[12],3.6 µM
same,GI50,[13],4.1 µM
same,GI50,ACHN,5.5 µM
same,GI50,MCF7,2.8 µM
same,GI50,SNB-19,7.6 µM
same,GI50,KM12,2.4 µM
same,GI50,UO-31,4.4 µM
same,GI50,MDA-MB-468,6.3 µM
CC(=O)OC1=C(c2cccc3ccccc23)Oc2cc3ccccc3cc2-n2cccc21,Activity,Tubulin (Homo sapiens),Active
